Rows were chosen to be rich in hits. Some 1.9% of all compounds tested hit in one or more screens of this group.
NR2E3 ag-1: activates human photoreceptor nuclear receptor NR2E3 | 0.12% of 320,000 active | GST-NR2E3/biotin-RetCOR TR-FRET, 1536-well | Q9Y5X4 | inhibition of corepressor binding, % at 4.78 µM;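 active = percent inhibition above the cutoff of mean plus 3 SD of all tested compounds, set per screening campaign, cut at about 20% in these data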;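 also: 0% = DMSO wells and 100% = biotin wells as full block of FRET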
Target sequence (Q9Y5X4 whole entry, looked up): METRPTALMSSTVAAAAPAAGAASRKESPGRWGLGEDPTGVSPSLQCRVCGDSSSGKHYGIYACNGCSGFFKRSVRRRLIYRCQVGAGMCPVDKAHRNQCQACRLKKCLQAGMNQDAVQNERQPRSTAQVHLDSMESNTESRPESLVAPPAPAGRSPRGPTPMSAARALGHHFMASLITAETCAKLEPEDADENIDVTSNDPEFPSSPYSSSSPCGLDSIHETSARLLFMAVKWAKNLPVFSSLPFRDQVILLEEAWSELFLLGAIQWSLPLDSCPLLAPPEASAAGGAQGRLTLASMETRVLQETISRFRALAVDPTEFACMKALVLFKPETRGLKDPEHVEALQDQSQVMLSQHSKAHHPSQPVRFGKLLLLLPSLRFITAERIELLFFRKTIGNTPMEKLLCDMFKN
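Test system: GST-NR2E3 and biotin-RetCOR proteins | Quantity: 1.35 nM GST-tagged NR2E3 final | Medium: Tris pH 7.5 | Also added: 7 nM biotin-RetCOR | Dosing: Compound at 4.8 µM, single dose | Timing: 5 h at 4 °C | Detection: Time-resolved FRET | Read-out basis: Percent inhibition | Benchmarks: Biotin wells as high control, 0.6% DMSO wells as low control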
SKN-1 inh: C. elegans SKN-1 inhibition; C. elegans VP596 Pgst-4::GFP/RFP ratio, acrylamide-induced, 24 h; inhibition, % at 21.8 µM; 0.49% of 360,000 active; AID 624304;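 active = interference check ratio from 0.5 to 1.5 plus GFP to RFP signal ratio inhibition reaching or exceeding a fixed threshold, cut at about 30% in these data, passing the limit was not always enough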
PG9 binder: PG9 antibody binding by small molecule. TR-FRET gp120-PG9 antibody binding. inhibition, % at 6.7 µM. 0.43% of 360,000 active; in the data active = inhibition above about 8.5%
NR2E3 ag-2: human photoreceptor-specific nuclear receptor agonism; Q9Y5X4; CHO-S Gal4-NCOR/VP16-NR2E3 two-hybrid, luciferase; inhibition of corepressor binding, % at 3.98 µM; 0.35% of 360,000 active; AID 602229;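 active = inhibition above the mean of all tested compounds plus 3 SD, cut at about 70% in these data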;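 also: 0% = DMSO with NR2E3 transfected cells and 100% = cells lacking NR2E3 construct; higher means lower luciferase signal from less NR2E3 corepressor binding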
Rev-erbA mod: Rev-erb alpha (human) modulation; P20393; Rev-erbα–FITC-DNA binding, fluorescence polarization, 90 min; activity, % at 10 µM; 0.79% of 370,000 active;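 active = activity above about 14%, limit read from the data; passing the limit was not always enough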;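 also: 0% = DMSO wells with 35 nM protein and 100% = DMSO wells with 750 nM protein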
MT1-MMP act inh: blocks activation of human MT1-MMP; GFP/RFP ratio change, % at 20 µM; P50281; 0.061% of 360,000 active; HT1080 RFP-PRO-GFP cells, GFP/RFP ratio fluorescence, overnight; percent of plate control window, DMSO zero;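 active = GFP/RFP ratio change of at least 30% with cell ATP level not reduced by more than half and red fluorescence within 50% of control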
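Assay system: HT1080 RFP-PRO-GFP cells | Dosing: 20 µM single dose, 1% DMSO | Incubation: Cells overnight before dosing, compound overnight, 37 °C, 5% CO2 | Evaluation: GFP/RFP fluorescence ratio | Control set: DMSO-only wells and HT1080 RFP-L50D-GFP cell wells as references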
NR1D1 mod conf: Rev-erb alpha (human) modulation, hit confirmation | 61% of 3,000 active | activation, % at 25 µM | Rev-erb alpha FITC-DNA binding, fluorescence polarization, 90 min | AID 1259319 | shares compounds with Rev-erbA mod;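 active = activation at or above a set limit, or at least 3 SD above the negative control mean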;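 also: 0% = 35 nM protein with DMSO and 100% = 750 nM protein high control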
RORg DNA counter: counter-screen for Rev-erb alpha modulators: RORgamma DNA binding; shares compounds with Rev-erbA mod; purified RORgamma protein-FITC-DNA binding, fluorescence polarization; IC50, µM; 8% of 910 active;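 active = Compounds whose fitted half-maximal concentration for disrupting protein-DNA binding is below 10 micromolar; the record names Rev-erb in its text, so the target is in doubt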
The depositor's hits bear a star; i = inactive; nt = no result given; ! = not active in a repeat.

SMILES	NR2E3 ag-1	SKN-1 inh	PG9 binder	NR2E3 ag-2	Rev-erbA mod	MT1-MMP act inh	NR1D1 mod conf	others
COC(=O)c1ccc(NC(=O)c2cn(-c3ccccc3)nc2-c2ccncc2)cc1	1.6	12.4	8.4	-1.8	289.1*	3.8	253.5*	RORg DNA counter=>40
Cc1cc(N2CCOCC2)n2nc(C(F)(F)F)c(-c3ccccc3)c2n1	nt	14.1	-0.2	14.1	27.6*	-0.3	-2.0
O=C(Nc1cccs1)OC1CC2CC1[C@H]1CCCCN1C2 (stereo partly specified)	nt	nt	nt	nt	3.3	nt	nt
O=S(=O)(c1ccccc1)N1CCCc2nc(-c3ccc(F)cc3)ccc21	nt	nt	-0.7	nt	2.2	nt	nt
Brc1ccc2nc(-c3ccc(CN4CCC(c5nc6ccccc6[nH]5)CC4)cc3)c(-c3ccccc3)nc2c1	nt	nt	-1.3	nt	16.5*	nt	12.2*
O=C1/C(=C\c2c(NCCOCCO)nc3ccccn3c2=O)SC(=S)N1Cc1ccco1	-0.3	81.4	-1.7	-11.1	32.8*	-26.7	11.3
Fc1ccc(-c2nc3c(Cl)cc(C(F)(F)F)cn3c2Cl)cc1	-4.7	16.9	1.4	-58.8	34.9*	-4.3	19.4*
O=C1CN(c2nc(-c3ccccc3)c3ccccc3n2)c2ccccc2N1	-3.1	0.3	0.8	13.1	34.4*	-7.3	14.9
COCCNc1nc2c(-c3cccc(C(F)(F)F)c3)nnn2c2ccccc12	1.4	18.9	-2.2	-38.9	51.8*	-0.5	18.1*
NS(=O)(=O)c1ccc(Nc2ccc([N+](=O)[O-])c3nonc23)cc1	-1.0	32.7	-6.7	-14.4	26.7*	-38.9	16.7
COc1cc2c(cc1OC)C(C(=O)O)C(c1ccc3c(c1)OCO3)N(C)C2=O (stereo unspecified)	nt	nt	0.6	nt	-9.4	nt	nt
O=C(CCc1ccccc1-c1ccccc1CCNC(=O)c1cccc(F)c1)NCc1ccccc1	nt	nt	nt	nt	2.8	nt	nt
Cc1ccc(C)c(Nc2nc3c(S(=O)(=O)c4ccccc4)nnn3c3ccccc23)c1	-1.3	-4.0	1.2	-2.0	63.3*	-6.1	32.8*	RORg DNA counter=>40
Cc1ccc(C)c(N2CCN(C(C(=O)NC3CCCC3)C(C)C)CC2)c1 (stereo unspecified)	nt	-12.7	1.1	nt	0.6	-6.8	nt
CC(C)Oc1cccc(-c2n[nH]c(=S)n2N=Cc2ccc(O)cc2O)c1	nt	nt	nt	nt	0.5	nt	nt
COc1ccc(-c2oc3ccc(-c4cc(OC)c(OC)c(OC)c4)cc3c2C(=O)c2ccc(OC)nc2)cc1	-0.2	1.9	1.0	9.9	22.4*	-2.5	2.5
COCCCN1C(=O)[C@H](CC(=O)NCCC(C)C)[C@]2(C(=O)OC)CCCCC=C12	nt	nt	nt	nt	-0.9	nt	nt
Fc1ccc(-c2nnn(Cc3ccccc3Cl)n2)cc1	2.9	17.4	-0.3	-24.2	-4.1	1.9	nt
Cc1cccc(-c2nc3sc(C)cc3c(=O)o2)c1	0.5	3.9	-0.8	-6.9	0.2	2.4	nt
COc1ccc(Cn2ccc3ccc(-c4ccc5ccn(C(=O)c6cccc(OC)c6)c5c4)cc32)cc1	nt	nt	nt	nt	37.5*	nt	70.6*	RORg DNA counter=>40
CC(C)NC(=O)N[C@H]1C[C@@H]2O[C@@H](CO)CC[C@@H]2O[C@@H]1CCc1ccc(-c2ccc(F)cc2)cc1	nt	nt	nt	nt	-12.6	nt	nt
CC(=O)NC1CCCCN(C(C)C)C1=O (stereo unspecified)	nt	nt	nt	nt	-0.1	nt	nt
CCC(C(=O)c1ccc(O)cc1)c1ccccc1 (stereo unspecified)	0.8	8.3	1.4	6.3	-5.0	-1.0	nt
Cn1cc(C(=O)NC2CCCCCC2)c(=O)c2cc(S(=O)(=O)N3CCCC3)ccc21	1.6	11.9	2.7	-10.1	32.1*	0.4	17.8*
COc1ccc(/C=N/c2oc(C)c(C)c2C#N)c(OC)c1	-1.1	0.1	0.2	-10.7	3.9	2.5	nt
SMILES	NR2E3 ag-1	SKN-1 inh	PG9 binder	NR2E3 ag-2	Rev-erbA mod	MT1-MMP act inh	NR1D1 mod conf	others
CCOCC(=O)Nc1c(C(=O)Nc2ccccc2OC)oc2ccccc12	-1.6	-17.1	0.8	4.0	46.9*	-2.7	38.5*
CN(C)S(=O)(=O)N1CCC(Oc2ccc(C(=O)N3C[C@@H]4CCC[C@H]3C4)cc2)CC1	0.9	3.4	-2.8	25.6	-0.1	0.3	nt
C/C=N/NC(=O)c1cc(Br)ccc1O	-1.1	-1.8	-0.7	-3.5	-7.9	3.0	nt
Cc1ccc(Cn2cc(S(=O)(=O)c3ccc(C(C)C)cc3)c(=O)c3cc4c(cc32)OCO4)cc1	-0.5	1.4	0.2	-16.1	23.1	-1.0	nt
Cc1ccc(C2C(C#N)=C(N)Oc3cc(N)ccc32)cc1 (stereo unspecified)	0.2	3.3	1.0	-23.9	6.0	3.4	nt
Cc1ccc(-c2nc(NC(=O)CSc3cc(C)c4ccccc4n3)ns2)cc1	-1.3	-5.1	-0.2	6.2	498.7*	-1.9	61.4*	RORg DNA counter=>40
O=C(CSc1nnc(-c2ccccc2O)o1)Oc1ccc(OCc2ccccc2)cc1	-0.8	-9.9	8.3	3.7	36.1*	4.4	5.0
Cc1ccc(-c2noc(CSc3nnc(-c4ccncc4)n3-c3ccc(C)cc3)n2)cc1	2.4	1.7	1.3	-11.5	7.4	-0.9	nt
CCOC(=O)Nc1ccc2c(COC(=O)CNS(=O)(=O)c3ccc(NC(C)=O)cc3)cc(=O)oc2c1	4.8	14.6	6.0	-6.6	54.5*	3.8	34.7*	RORg DNA counter=>40
Cc1ccc(C(=O)Nc2nnc(-c3ccc(C(C)(C)C)cc3)s2)cc1	1.1	-11.8	-1.1	-30.8	26.2*	0.7	3.4
Cc1nn2c(N3CCOCC3)cc(C(C)(C)C)nc2c1-c1ccc(Cl)cc1	nt	9.9	-0.2	9.8	30.1*	3.5	-4.8
CCCc1ccc(Oc2c(-c3ccc(O)c(C)c3O)n[nH]c2C)cc1	-2.0	-23.3	0.7	15.0	-3.3	3.6	nt
COC(=O)c1sc2nc3c(cc2c1N)C(=O)CC(C)(C)C3	4.6	7.3	-1.8	-5.4	69.9*	-2.2	43.7*	RORg DNA counter=>40
COCCCn1c(C(=O)N2CCOCC2)cc2c(=O)n3cccc(C)c3nc21	3.0	9.4	0.4	-6.6	-1.7	-0.5	nt
CS(=O)(=O)c1cccc(OCCCN2CCC(C(O)(c3ccccc3)c3ccccc3)CC2)c1	nt	nt	-0.4	nt	-4.9	nt	nt
COC(=O)C1=C(C)N(Cc2ccc(C(F)(F)F)cc2)C(=NCc2ccccc2C(F)(F)F)NC1c1ccc(F)cc1 (stereo unspecified)	nt	nt	-1.1	nt	8.7	nt	nt

Source: PubChem (several laboratories)
